# Data published in ChEMBL document CHEMBL3124806, “Imidazopyridine-fused [1,3]-diazepinones: synthesis and antiproliferative activity” (Eur J Med Chem, 2014).
# Key:
# Assay type in all cases: functional
# HOP-62 = experiment: Cytotoxicity against human HOP62 cells assessed as cell growth at 10 uM after 48 hrs by SRB assay relative to untreated control; settings: HOP-62, 48 h, read-out: Activity
# Outline: (§1)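 NCI-60 panel screen at a single concentration of 10 μM with 48 h incubation. Cell density measured by sulforhodamine B protein-binding dye and read spectrophotometrically. Growth expressed as percent of untreated control cells.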
# OVCAR-8 = experiment: Cytotoxicity against human OVCAR8 cells assessed as cell growth at 10 uM after 48 hrs by SRB assay relative to untreated control; settings: OVCAR-8, 48 h, read-out: Activity
# Outline: (§2)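 NCI-60 one-dose screen: each agent added at 10 µM, cultures incubated 48 h. Endpoint by sulforhodamine B protein-binding dye read spectrophotometrically; growth expressed as percent of untreated control cells.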
# RPMI-8226 = experiment: Cytotoxicity against human RPMI8226 cells assessed as cell growth at 10 uM after 48 hrs by SRB assay relative to untreated control; settings: RPMI-8226, 48 h, read-out: Activity; outline: as §2
# [1] = Cytotoxicity against human OVCAR4 cells assessed as cell growth at 10 uM after 48 hrs by SRB assay relative to untreated control; settings: OVCAR-4, 48 h, read-out: Activity; outline: as §2
# HT-29 = experiment: Cytotoxicity against human HT-29 cells assessed as cell growth at 10 uM after 48 hrs by SRB assay relative to untreated control; settings: HT-29, 48 h, read-out: Activity; outline: as §1
# NCI-H226 = experiment: Cytotoxicity against human NCI-H226 cells assessed as cell growth at 10 uM after 48 hrs by SRB assay relative to untreated control; settings: NCI-H226, 48 h, read-out: Activity; outline: as §2
# NCI-H322M = experiment: Cytotoxicity against human NCI-H322M cells assessed as cell growth at 10 uM after 48 hrs by SRB assay relative to untreated control; settings: read-out: Activity; outline: as §2
# NCI-H522 = experiment: Cytotoxicity against human NCI-H522 cells assessed as cell growth at 10 uM after 48 hrs by SRB assay relative to untreated control; settings: NCI-H522, 48 h, read-out: Activity; outline: as §2
# RXF 393 = experiment: Cytotoxicity against human RXF393 cells assessed as cell growth at 10 uM after 48 hrs by SRB assay relative to untreated control; settings: RXF 393, 48 h, read-out: Activity; outline: as §2
# SF-539 = experiment: Cytotoxicity against human SF539 cells assessed as cell growth at 10 uM after 48 hrs by SRB assay relative to untreated control; settings: SF-539, 48 h, read-out: Activity; outline: as §2
# BT-549 = experiment: Cytotoxicity against human BT549 cells assessed as cell growth at 10 uM after 48 hrs by SRB assay relative to untreated control; settings: BT-549, 48 h, read-out: Activity; outline: as §1
# SW-620 = experiment: Cytotoxicity against human SW620 cells assessed as cell growth at 10 uM after 48 hrs by SRB assay relative to untreated control; settings: SW-620, 48 h, read-out: Activity
# Outline: (§3)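 NCI-60 single-dose screen. Compounds were added to the cultures at 10 μM and incubated for 48 h. The end point was sulforhodamine B protein staining read spectrophotometrically. Growth is reported as percent of untreated control cells.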
# SK-OV-3 = experiment: Cytotoxicity against human SKOV3 cells assessed as cell growth at 10 uM after 48 hrs by SRB assay relative to untreated control; settings: SK-OV-3, 48 h, read-out: Activity; outline: as §3
# MDA-MB-435 = experiment: Cytotoxicity against human MDA-MB-435 cells assessed as cell growth at 10 uM after 48 hrs by SRB assay relative to untreated control; settings: MDA-MB-435, 48 h, read-out: Activity; outline: as §2
# MDA-MB-231 = experiment: Cytotoxicity against human MDA-MB-231 cells assessed as cell growth at 10 uM after 48 hrs by SRB assay relative to untreated control; settings: MDA-MB-231, 48 h, read-out: Activity; outline: as §2
# SF-295 = experiment: Cytotoxicity against human SF295 cells assessed as cell growth at 10 uM after 48 hrs by SRB assay relative to untreated control; settings: SF-295, 48 h, read-out: Activity; outline: as §2
# IGROV-1 = experiment: Cytotoxicity against human IGROV1 cells assessed as cell growth at 10 uM after 48 hrs by SRB assay relative to untreated control; settings: IGROV-1, 48 h, read-out: Activity; outline: as §1
# [2] = Cytotoxicity against human Hs578T cells assessed as cell growth at 10 uM after 48 hrs by SRB assay relative to untreated control; settings: Hs-578T, read-out: Activity; outline: as §1
# SNB-75 = experiment: Cytotoxicity against human SNB75 cells assessed as cell growth at 10 uM after 48 hrs by SRB assay relative to untreated control; settings: SNB-75, 48 h, read-out: Activity; outline: as §3
# LOX IMVI = experiment: Cytotoxicity against human LOXIMVI cells assessed as cell growth at 10 uM after 48 hrs by SRB assay relative to untreated control; settings: read-out: Activity; outline: as §1
# SK-MEL-5 = experiment: Cytotoxicity against human SK-MEL-5 cells assessed as cell growth at 10 uM after 48 hrs by SRB assay relative to untreated control; settings: SK-MEL-5, 48 h, read-out: Activity; outline: as §3
# CAKI-1 = experiment: Cytotoxicity against human Caki1 cells assessed as cell growth at 10 uM after 48 hrs by SRB assay relative to untreated control; settings: CAKI-1, 48 h, read-out: Activity; outline: as §1
# Malme-3M = experiment: Cytotoxicity against human MALME-3M cells assessed as cell growth at 10 uM after 48 hrs by SRB assay relative to untreated control; settings: read-out: Activity; outline: as §1
# U-251 = experiment: Cytotoxicity against human U251 cells assessed as cell growth at 10 uM after 48 hrs by SRB assay relative to untreated control; settings: U-251, 48 h, read-out: Activity; outline: as §3
# UACC-62 = experiment: Cytotoxicity against human UACC62 cells assessed as cell growth at 10 uM after 48 hrs by SRB assay relative to untreated control; settings: UACC-62, 48 h, read-out: Activity; outline: as §3
# [3] = Cytotoxicity against human OVCAR5 cells assessed as cell growth at 10 uM after 48 hrs by SRB assay relative to untreated control; settings: OVCAR-5, 48 h, read-out: Activity; outline: as §2
# CCRF-CEM = experiment: Cytotoxicity against human CCRF-CEM cells assessed as cell growth at 10 uM after 48 hrs by SRB assay relative to untreated control; settings: read-out: Activity; outline: as §1
# [4] = Cytotoxicity against human NCI-ADR-RES cells assessed as cell growth at 10 uM after 48 hrs by SRB assay relative to untreated control; settings: read-out: Activity; outline: as §2
# HOP-92 = experiment: Cytotoxicity against human HOP92 cells assessed as cell growth at 10 uM after 48 hrs by SRB assay relative to untreated control; settings: HOP-92, 48 h, read-out: Activity; outline: as §1
# NCI-H23 = experiment: Cytotoxicity against human NCI-H23 cells assessed as cell growth at 10 uM after 48 hrs by SRB assay relative to untreated control; settings: NCI-H23, 48 h, read-out: Activity; outline: as §2
# PC-3 = experiment: Cytotoxicity against human PC3 cells assessed as cell growth at 10 uM after 48 hrs by SRB assay relative to untreated control; settings: PC-3, 48 h, read-out: Activity; outline: as §2
SMILES,growth at 10 µM (HOP-62),growth at 10 µM (RPMI-8226),growth at 10 µM [1],growth at 10 µM (HT-29),growth at 10 µM (NCI-H226),growth at 10 µM (NCI-H322M),growth at 10 µM (NCI-H522),growth at 10 µM (RXF 393),growth at 10 µM (SF-539),growth at 10 µM (BT-549),growth at 10 µM (SW-620),growth at 10 µM (SK-OV-3),growth at 10 µM (MDA-MB-435),growth at 10 µM (MDA-MB-231),growth at 10 µM (SF-295),growth at 10 µM (IGROV-1),growth at 10 µM [2],growth at 10 µM (SNB-75),growth at 10 µM (LOX IMVI),growth at 10 µM (SK-MEL-5),other results
C[C@@H]1NC(c2ccc(N(C)C)cc2)=Nc2nc3ccccn3c2C1=O,74.2%,84.9%,91.8%,101%,77.5%,69.2%,79.4%,111%,92.7%,88.1%,85.3%,91%,94.5%,78.9%,92.1%,84.8%,83.3%,70%,87%,95.4%,growth at 10 µM (OVCAR-8): 88.2%; growth at 10 µM (CAKI-1): 89.7%; growth at 10 µM (Malme-3M): 100%; growth at 10 µM (U-251): 94.8%; growth at 10 µM (UACC-62): 83.7%; growth at 10 µM [3]: 90.5%; growth at 10 µM (CCRF-CEM): 88.7%; growth at 10 µM [4]: 80.3%; growth at 10 µM (HOP-92): 33%; growth at 10 µM (NCI-H23): 79.8%
COc1ccc(C2=Nc3nc4ccccn4c3C(=O)[C@H](C)N2)cc1,80.4%,88.5%,98.4%,98.5%,86.9%,80.3%,87.4%,121%,97.3%,85.7%,106%,94.7%,90.2%,84.9%,98.2%,89.3%,98.3%,81.9%,87.6%,100%,growth at 10 µM (PC-3): 87.3%; growth at 10 µM (OVCAR-8): 97.4%; growth at 10 µM (CAKI-1): 93.5%; growth at 10 µM (Malme-3M): 94.3%; growth at 10 µM (U-251): 98.5%; growth at 10 µM (UACC-62): 94.3%; growth at 10 µM [3]: 101%; growth at 10 µM (CCRF-CEM): 91.7%; growth at 10 µM [4]: 96.5%; growth at 10 µM (HOP-92): 72.5%; growth at 10 µM (NCI-H23): 93.5%
O=C1Nc2nc3ccccn3c2C(=O)[C@H](Cc2ccccc2)N1,97.2%,105%,111%,106%,104%,103%,94%,105%,95.9%,96.9%,101%,112%,96.4%,106%,105%,109%,102%,79.1%,93.5%,97.2%,growth at 10 µM (PC-3): 95.2%; growth at 10 µM (OVCAR-8): 95.8%; growth at 10 µM (CAKI-1): 96.2%; growth at 10 µM (Malme-3M): 93.2%; growth at 10 µM (U-251): 93.2%; growth at 10 µM (UACC-62): 104%; growth at 10 µM [3]: 95%; growth at 10 µM (CCRF-CEM): 113%; growth at 10 µM [4]: 98.7%; growth at 10 µM (HOP-92): 86.5%; growth at 10 µM (NCI-H23): 101%
Cc1ccc(C2=Nc3nc4ccccn4c3C(=O)[C@H](C)N2)cc1,62.9%,88.6%,88.7%,82.8%,80.5%,81.7%,66.5%,105%,90%,85.7%,82.3%,90.2%,25.7%,79.7%,87.4%,70.9%,94.8%,68%,88.6%,81.7%,growth at 10 µM (PC-3): 72.9%; growth at 10 µM (OVCAR-8): 93.8%; growth at 10 µM (CAKI-1): 86.1%; growth at 10 µM (Malme-3M): 82.6%; growth at 10 µM (U-251): 95.5%; growth at 10 µM (UACC-62): 80.1%; growth at 10 µM [3]: 94%; growth at 10 µM (CCRF-CEM): 85.2%; growth at 10 µM [4]: 79.6%; growth at 10 µM (HOP-92): 66.3%; growth at 10 µM (NCI-H23): 85%
Cc1ccc(C2=Nc3nc4ccccn4c3C(=O)[C@H](Cc3ccccc3)N2)cc1,75.9%,107%,102%,114%,88.2%,104%,98.1%,95.7%,98.8%,88.3%,102%,109%,46.8%,93.7%,84%,89.1%,96.2%,80.2%,85.8%,86.5%,growth at 10 µM (PC-3): 80.7%; growth at 10 µM (OVCAR-8): 92.9%; growth at 10 µM (CAKI-1): 76.8%; growth at 10 µM (Malme-3M): 99.9%; growth at 10 µM (U-251): 99.3%; growth at 10 µM (UACC-62): 93.2%; growth at 10 µM [3]: 99.2%; growth at 10 µM (CCRF-CEM): 103%; growth at 10 µM [4]: 87.1%; growth at 10 µM (HOP-92): 88.3%; growth at 10 µM (NCI-H23): 82.5%
C[C@@H]1NC(c2ccccc2)=Nc2nc3ccccn3c2C1=O,102%,85.7%,103%,113%,88%,102%,95.4%,104%,108%,93.2%,93.5%,101%,91.6%,89.8%,89%,88.2%,93.8%,82.8%,84.2%,99.2%,growth at 10 µM (PC-3): 82.5%; growth at 10 µM (CAKI-1): 81.8%; growth at 10 µM (Malme-3M): 99.5%; growth at 10 µM (U-251): 102%; growth at 10 µM (UACC-62): 104%; growth at 10 µM [3]: 114%; growth at 10 µM (CCRF-CEM): 104%; growth at 10 µM [4]: 97.4%; growth at 10 µM (HOP-92): 75.5%; growth at 10 µM (NCI-H23): 91.9%
